{
  "source": "ChEMBL document CHEMBL1159324",
  "about": "“Bioactive isomalabaricane triterpenes from the marine sponge Rhabdastrella globostellata” (J Nat Prod, 2002)",
  "data": [
    {"system": "HCT-116", "test": "Cytotoxicity against P53 deficient human HCT116 cells after 48 hrs by MTS assay", "assay_type": "functional, cell-based", "conditions": "HCT-116, 48 h", "how_it_was_run": "(§1)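 HCT116 colon tumour lines (wild type and isogenic p53- or p21-deficient, p21 disrupted by homologous recombination) grown in McCoy's 5A with 10% FBS, penicillin/streptomycin, L-glutamine and sodium pyruvate at 37 °C, 5% CO2. Seeded per well at 3000 (p53+, p53-), 4000 (p21+) or 6000 (p21-) cells. After 24 h, medium was replaced. Cells were exposed to varying concentrations for 48 h, and MTS bioreduction was read at 490 nm.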", "units": {"IC50": "µM"}, "values": [
      {"molecule": "CC(/C=C/C=C(C)/C=C/C=C(\\C)C(=O)O)=C1/C(=O)C[C@H]2[C@@]3(C)CCC(=O)C(C)(C)[C@@H]3CC[C@]12C", "note": "[STELLETIN E]", "IC50": "> 5.39"},
      {"molecule": "CC(/C=C/C=C(\\C)c1ccc(C)c(=O)o1)=C1/C(=O)C[C@H]2[C@@]3(C)CCC(=O)C(C)(C)[C@@H]3CC[C@]12C", "note": "[STELLETTIN B]", "IC50": 8.23}
    ]},
    {"system": "HCT-116", "test": "Cytotoxicity against P53+ wild type human HCT116 cells after 48 hrs by MTS assay", "assay_type": "functional, cell-based", "conditions": "HCT-116, 48 h", "how_it_was_run": "as §1", "units": {"IC50": "µM"}, "values": [
      {"molecule": "CC(/C=C/C=C(C)/C=C/C=C(\\C)C(=O)O)=C1/C(=O)C[C@H]2[C@@]3(C)CCC(=O)C(C)(C)[C@@H]3CC[C@]12C", "note": "[STELLETIN E]", "IC50": "> 5.39"},
      {"molecule": "CC(/C=C/C=C(\\C)c1ccc(C)c(=O)o1)=C1/C(=O)C[C@H]2[C@@]3(C)CCC(=O)C(C)(C)[C@@H]3CC[C@]12C", "note": "[STELLETTIN B]", "IC50": 7.25}
    ]},
    {"system": "HCT-116", "test": "Cytotoxicity against P21 deficient human HCT116 cells after 48 hrs by MTS assay", "assay_type": "functional, cell-based", "conditions": "HCT-116, 48 h", "how_it_was_run": "as §1", "units": {"IC50": "µM"}, "values": [
      {"molecule": "CC(=O)O[C@H]1CC[C@@]2(C)[C@@H](CC[C@]3(C)/C(=C(C)/C=C/C=C(C)/C=C/C=C(\\C)C(=O)O)C(=O)C[C@@H]23)C1(C)C", "IC50": 3.86},
      {"molecule": "CC(=O)O[C@H]1CC[C@@]2(C)[C@@H](CC[C@]3(C)\\C(=C(C)/C=C/C=C(C)/C=C/C=C(\\C)C(=O)O)C(=O)C[C@@H]23)C1(C)C", "IC50": 3.98},
      {"molecule": "CC(/C=C/C=C(\\C)C(=O)O)=C\\C=C\\C(C)=C1\\C(=O)C[C@H]2[C@@]3(C)CCC(=O)C(C)(C)[C@@H]3CC[C@]12C", "note": "[RHABDASTRELLIC ACID A]", "IC50": 3.49},
      {"molecule": "C\\C(=C/C=C/C(C)=C1/C(=O)C[C@H]2[C@@]3(C)CCC(=O)C(C)(C)[C@@H]3CC[C@]12C)c1ccc(C)c(=O)o1", "note": "[STELLETIN A]", "IC50": 0.26},
      {"molecule": "CC(/C=C/C=C(C)/C=C/C=C(\\C)C(=O)O)=C1/C(=O)C[C@H]2[C@@]3(C)CCC(=O)C(C)(C)[C@@H]3CC[C@]12C", "note": "[STELLETIN E]", "IC50": 0.039},
      {"molecule": "CC(/C=C/C=C(\\C)c1ccc(C)c(=O)o1)=C1/C(=O)C[C@H]2[C@@]3(C)CCC(=O)C(C)(C)[C@@H]3CC[C@]12C", "note": "[STELLETTIN B]", "IC50": 0.043},
      {"molecule": "CC(=O)O[C@H]1CC[C@@]2(C)[C@@H](CC[C@]3(C)\\C(=C(C)/C=C/C=C(\\C)c4ccc(C)c(=O)o4)C(=O)C[C@@H]23)C1(C)C", "note": "[STELLETTIN C]", "IC50": 0.3},
      {"molecule": "CC(=O)O[C@H]1CC[C@@]2(C)[C@@H](CC[C@]3(C)/C(=C(C)/C=C/C=C(\\C)c4ccc(C)c(=O)o4)C(=O)C[C@@H]23)C1(C)C", "note": "[STELLETTIN D]", "IC50": 0.31}
    ]},
    {"system": "HCT-116", "test": "Cytotoxicity against P21+ wild type human HCT116 cells after 48 hrs by MTS assay", "assay_type": "functional, cell-based", "conditions": "HCT-116, 48 h", "how_it_was_run": "as §1", "units": {"IC50": "µM"}, "values": [
      {"molecule": "CC(=O)O[C@H]1CC[C@@]2(C)[C@@H](CC[C@]3(C)/C(=C(C)/C=C/C=C(C)/C=C/C=C(\\C)C(=O)O)C(=O)C[C@@H]23)C1(C)C", "IC50": "> 4.92"},
      {"molecule": "CC(=O)O[C@H]1CC[C@@]2(C)[C@@H](CC[C@]3(C)\\C(=C(C)/C=C/C=C(C)/C=C/C=C(\\C)C(=O)O)C(=O)C[C@@H]23)C1(C)C", "IC50": "> 4.92"},
      {"molecule": "CC(/C=C/C=C(\\C)C(=O)O)=C\\C=C\\C(C)=C1\\C(=O)C[C@H]2[C@@]3(C)CCC(=O)C(C)(C)[C@@H]3CC[C@]12C", "note": "[RHABDASTRELLIC ACID A]", "IC50": "> 5.39"},
      {"molecule": "C\\C(=C/C=C/C(C)=C1/C(=O)C[C@H]2[C@@]3(C)CCC(=O)C(C)(C)[C@@H]3CC[C@]12C)c1ccc(C)c(=O)o1", "note": "[STELLETIN A]", "IC50": 4.46},
      {"molecule": "CC(/C=C/C=C(C)/C=C/C=C(\\C)C(=O)O)=C1/C(=O)C[C@H]2[C@@]3(C)CCC(=O)C(C)(C)[C@@H]3CC[C@]12C", "note": "[STELLETIN E]", "IC50": 4.57},
      {"molecule": "CC(/C=C/C=C(\\C)c1ccc(C)c(=O)o1)=C1/C(=O)C[C@H]2[C@@]3(C)CCC(=O)C(C)(C)[C@@H]3CC[C@]12C", "note": "[STELLETTIN B]", "IC50": 0.65},
      {"molecule": "CC(=O)O[C@H]1CC[C@@]2(C)[C@@H](CC[C@]3(C)\\C(=C(C)/C=C/C=C(\\C)c4ccc(C)c(=O)o4)C(=O)C[C@@H]23)C1(C)C", "note": "[STELLETTIN C]", "IC50": 2.45},
      {"molecule": "CC(=O)O[C@H]1CC[C@@]2(C)[C@@H](CC[C@]3(C)/C(=C(C)/C=C/C=C(\\C)c4ccc(C)c(=O)o4)C(=O)C[C@@H]23)C1(C)C", "note": "[STELLETTIN D]", "IC50": 0.43}
    ]}
  ]
}
